Insulin prom act: activators of insulin promoter-driven GFP, primary screen, imaging, TRM-6 cells, eGFP reporter, cell count; plate-scaled: unstimulated 0, stimulated control 100; activation, % at 2 µM; hit rate 0.81% among 130,000; AID 1296, 2008;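 active means activation at 2 µM above a set limit, confirmed on inspection of the cell images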;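 further: share of cells whose green reporter signal exceeds an intensity cutoff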
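Test system: human fetal islet-derived TRM-6 cells with tamoxifen-inducible insulin promoter–eGFP reporter. Compound dosing: 2 µM final, single concentration. Incubation: tamoxifen pre-incubation 15 h overnight, then compound exposure 48 h at 37 °C. Signal: fixed-cell fluorescence microscopy, eGFP plus Hoechst.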
Large screens that a line does not name were inactive. Many of the other results were omitted from the sample, so hits are more common in it than they were.

CN(C)C(=O)N1CCCC(C(=O)NCc2ccccc2Cl)C1 (centres undefined)	none
Cc1cc(C)c2nc(N3CCC(C(=O)NCCCN4CCCCC4)CC3)sc2c1	Insulin prom act 513.3
CC1=C(C)CC2(SC1)C(=O)N(c1ccccc1)N=C2N (centres undefined)	none
Cc1ccc(N2C(=O)/C(=C\c3ccco3)SC2=S)cc1	none
O=C(CSc1nn(-c2ccccc2)c(=S)s1)Nc1ncccn1	Insulin prom act 376.9
O=C(Nc1ccccc1)c1ccc(=O)n(Cc2ccc(F)c(F)c2)c1	none
O=[N+]([O-])c1ccc(S(=O)(=O)N2CCN=C2SCc2cccnc2)cc1	none
CN(Cc1ccccc1)S(=O)(=O)c1ccc(Cl)c(C(=O)NCCc2ccccn2)c1	none
CCC(C)C(NC(=O)OC(C)(C)C)C(=O)NC(C)C(N)=O (centres undefined)	none
O=C1CSC(c2ccccc2[N+](=O)[O-])N1CCc1ccccc1 (centres undefined)	none
COc1cc2c3nnc(-c4ccccc4)c-3cn(Cc3ccc(F)cc3)c2cc1OC	none
CCOC(=O)C(C(=O)N1CCOCC1)C1CCCCC1 (centres undefined)	none
O=C(Nc1cc(S(=O)(=O)N2CCCC2)ccc1OCC(F)(F)F)c1ccc(F)cc1	none
Cc1ccc(/C=C/C(=O)Nc2ccc(S(=O)(=O)Nc3ncccn3)cc2)cc1	none
CCN1C(=O)/C(=C\C=C2/C=CC=CN2CC)SC1=S	none
N#CCC(=N)N1CCN(c2ccccc2Cl)CC1	Insulin prom act 176.7
O=C1NC(=O)/C(=C\c2cn(Cc3ccccc3F)c3ccccc23)N1	none
COc1ccc(S(=O)(=O)N(C)CC(=O)N2CCCCC2)cc1Cl	none
CC1CCN(c2ccccc2NC(=S)NC(=O)c2ccco2)CC1	Insulin prom act 230
CC1(C)Cc2cccc(OCC(=O)Nc3cccnc3Cl)c2O1	none
COc1ccc(/C=N/NC(=O)c2ccc(Br)o2)cc1Cn1cc([N+](=O)[O-])cn1	none
O=C1CCN(S(=O)(=O)c2ccc(Br)cc2)CCN1	none
CCOC(=O)C(C)Sc1nnc(NC(=O)c2ccc3c(c2)OCO3)s1 (centres undefined)	none
COCCNC(=O)/C=C/c1c(Cl)cccc1Cl	none
O=C(NCc1cc(C(F)(F)F)cc(C(F)(F)F)c1)C1CC(c2cccc([N+](=O)[O-])c2)=NO1 (centres undefined)	none
Cc1c([N+](=O)[O-])c([N+](=O)[O-])nn1CC(=O)N1CCCCC1	none
O=C1/C(=C/c2ccco2)CCC1C1CCCC1 (centres undefined)	none
O=C(CCN1C(=O)/C(=C/C=C/c2ccccc2)SC1=S)Nc1cccnc1	none
Cc1cccc(-c2nnc(NC(=O)c3cccs3)s2)c1	none
CC1CCN(Cc2c(C#N)c3ccccc3n2C)CC1	none
Cc1cc(Cl)cc(Cl)c1OCCOc1cccc2cccnc12	Insulin prom act 83.9
Cc1noc(NS(=O)(=O)c2ccc(NC(=O)CSc3n[nH]c(-c4ccccc4)n3)cc2)c1C	Insulin prom act 154.5
O=S(=O)(Nc1ccc2c(c1)OCCO2)c1ccc2oc3ccccc3c2c1	none
CN1CCN(C(=O)c2ccc(N3CCCC3=O)cc2)CC1	none
CC(=O)c1ccc(N2CCN(S(=O)(=O)c3cccc(S(=O)(=O)N4CCOCC4)c3)CC2)cc1	none
O=C(N/N=C/c1c[nH]c2ccccc12)c1[nH]c2ccc(Br)cc2c1-c1ccccc1	none
CCc1nnc(NC(=O)/C=C/c2ccco2)s1	none
COC(=O)c1ccc(CN2CCN(CC=C(C)C)C(CCO)C2)cc1 (centres undefined)	none
Cc1noc(NS(=O)(=O)c2ccc(NC(=O)Nc3ccc(Cl)c(Cl)c3)cc2)c1C	none
CCN(CC)c1ccc2c(C)c(-c3ccc(N)cc3)c(=O)oc2c1	none
O=C(NC1CCCCC1)c1cc([N+](=O)[O-])ccc1N1CCCCC1	none
COC(=O)C1CCCN1C(=O)COc1ccc(Br)cc1Cl (centres undefined)	Insulin prom act 438.5
Cc1cc(C)cc(OCC(=O)NC2=NCCS2)c1	none
C#CCN1C(=O)S/C(=C/C=C/c2ccc(N(C)C)cc2)C1=O	Insulin prom act 270
CC(C)(C)c1ccc(OCCNC(=O)Cc2ccc(F)cc2)cc1	none
Cc1cc(Nc2ccccc2)n(C(=O)c2ccccc2)n1	none
COc1ccc(C(NC(=O)C(C)(C)C)NC(=O)C(C)(C)C)cc1	Insulin prom act 95
COc1cccc2c1C(=O)c1c(O)c3c(c(O)c1C2=O)C[C@@](O)(C(=O)CO)C[C@@H]3O[C@H]1C[C@H](N)[C@H](O)[C@H](C)O1	Insulin prom act 354.5
COC(=O)c1sc2cc([N+](=O)[O-])cc(SCC(C)C)c2c1N	Insulin prom act 590
Cc1cc(C(=O)CSc2nnc(-c3ccc(F)cc3)o2)c(C)n1CC1COc2ccccc2O1 (centres undefined)	none
CCOc1cccc(N(C(=O)Cc2cccs2)C(C(=O)NC2CCCCC2)c2cccn2C)c1 (centres undefined)	none
Cc1cc2c(s1)CCCCC(=O)N2	none
Cc1ccccc1NC(=S)NCCc1ccc(S(N)(=O)=O)cc1	none
COc1ccc(-c2cc(CNS(=O)(=O)c3ccccc3)on2)cc1	none
CCCN1C(=O)CC(c2ccco2)Sc2ccccc21 (centres undefined)	none
Cc1ccc(-n2c(SCC(=O)N3CCOCC3)nnc2-c2cccnc2)cc1	none
CCCCOc1ccccc1C1C(C(N)=O)=C(C)Nc2nnnn21 (centres undefined)	Insulin prom act 493
COc1cc(/C=C2/C(=O)c3cccc([N+](=O)[O-])c3C2=O)c(Br)cc1O	none
COC(=O)C(C(=O)N1CCN(C)CC1)C1CCCCCC1 (centres undefined)	Insulin prom act 431.3
O=C(O)Cc1ccc2oc(-c3cccnc3)nc2c1	none
NC(=O)C(c1ccccc1)C1CCCC1 (centres undefined)	none
CCOC(=O)NC(=O)C(=CNc1ccc(C)cc1)C(=O)NC(=O)OCC	none
COc1cc(/C=N/Nc2nc(C)cc(=O)[nH]2)ccc1OC(=O)c1cccnc1	none
Cc1ccc(OP(=O)(Nc2c(C)n(C)n(-c3ccccc3)c2=O)Oc2ccc(C)cc2)cc1	none
Cc1ccc(Nc2nc(NCC3CCCO3)nc(N)c2[N+](=O)[O-])cc1C (centres undefined)	none
Cc1cc(NC(=O)CCC(=O)N(CC(=O)NCC2CCCO2)c2ccc3c(c2)OCCO3)no1 (centres undefined)	none
Cc1ccc(S(=O)(=O)N2CCN(C(=O)COc3ccc(NC(=O)c4ccco4)cc3)CC2)cc1	none
Cc1c(-c2ccc(F)cc2)[n+](=O)c2c(n1[O-])CCCCC2	none
O=S(=O)(NC1CCCCC1Nc1ccccc1)c1ccccc1 (centres undefined)	none
COc1ccc(C2CC(=O)c3sc(NC(C)=O)nc3C2)cc1 (centres undefined)	none
O=C(CCN1C(=O)C2C3C=CC(C3)C2C1=O)N1CCN(c2ccccc2Cl)CC1 (centres undefined)	none
CCC(C)(C(=O)NC1CCCCC1)N(Cc1cccs1)C(=O)c1ccccn1 (centres undefined)	none
CN1CCN(C(=O)CN(Cc2ccc(Cl)cc2)S(C)(=O)=O)CC1	Insulin prom act 578.6
COc1ccc(C(=O)NNC2=NCCCCC2)cc1	none
O=C1NCCc2cc3c(cc21)OCO3	none
O=C(NCCc1ccccn1)C1CC(=O)N(Cc2ccccc2Cl)C1 (centres undefined)	Insulin prom act 131
CCOC(=O)CN1C(=O)S/C(=C/c2cc(C)n(C)c2C)C1=O	none
CCCCN1C(=O)C(CC(=O)NCC)SC1=Nc1ccccc1 (centres undefined)	Insulin prom act 450.0
C/C(=N\Nc1nc2ccccc2[nH]1)c1ccc(N2CCOCC2)cc1	none
Cc1ccc(-n2c(=O)c3ccccc3n(CC(=O)NCc3ccco3)c2=O)cc1	none
